Source: ChEMBL document CHEMBL1136928, “Novel orally bioavailable gamma-secretase inhibitors with excellent in vivo activity” (J Med Chem, 2009)
Calls of active or inactive are those of the source. The rule behind the calls is not given here.

How the values were obtained:
[1] = molecular target: Gamma-secretase; test: Inhibition of gamma secretase in human SH-SY5Y cells by HTRF assay; format: cell-based
[2] = tested on: Mus musculus; test: Reduction in amyloid beta40 production in human betaAAP overexpressing YAC mouse forebrain at 3 mg/kg, po after 4 hrs relative to control; format: functional; design: scale not given: the % may be the effect or the level left
Method in brief: (§1)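 APP-YAC transgenic mice overexpressing human βAPP; oral dosing as suspension in 0.5% methocel, 3 mg/kg (also 0.3 and 1 mg/kg for dose–response). Soluble Aβ(40) in forebrain measured 4 h post-dose; reduction expressed relative to vehicle-treated animals; ED50 from dose–response.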

[3] = tested on: Mus musculus; test: Reduction in amyloid beta40 production in po dosed human betaAAP overexpressing YAC mouse forebrain after 4 hrs; format: functional; settings: Brain; method in brief: as §1
[4] = Half life in rat; format: ADME, organism-based; settings: in vivo
[5] = Bioavailability in dog; format: ADME, organism-based, Canis lupus familiaris; settings: in vivo
[6] = Half life in rhesus monkey; format: ADME, organism-based, Macaca mulatta; settings: in vivo
[7] = Half life in dog; format: ADME, organism-based, Canis lupus familiaris; settings: in vivo
[8] = Bioavailability in rat; format: ADME, organism-based; settings: in vivo
[9] = Inhibition of gamma secretase assessed as amyloid beta40 production
[10] = Bioavailability in rhesus monkey; format: ADME, organism-based, Macaca mulatta; settings: in vivo
[11] = Inhibition of gamma secretase assessed as amyloid beta42 production

IC50 [1] [nM] | Structure (SMILES) | further results
0.06 | O=S1(=O)N[C@@]2(CN1CC(F)(F)F)[C@@H]1CC[C@H]2Cc2ccc(-c3cn(-c4ccc(F)cc4F)cn3)cc2C1 | 
0.06 | Cn1nc(-c2ccc3c(c2)C[C@H]2CC[C@@H](C3)[C@]23CN(CC(F)(F)F)S(=O)(=O)N3)cc1-c1ccc(F)cc1F | 
0.46 | Cn1nc(-c2ccc3c(c2)C[C@H]2CC[C@@H](C3)[C@]23CN(CC(F)(F)F)S(=O)(=O)N3)cc1-c1cccc(F)c1 (racemic) | 
1.65 | Cn1nc(-c2ccc(F)cc2)cc1-c1ccc2c(c1)CC1CCC(C2)C12CN(CC(F)(F)F)S(=O)(=O)N2 (racemic) | 
0.17 | O=S1(=O)N[C@@]2(CN1CC(F)(F)F)[C@@H]1CC[C@H]2Cc2ccc(-c3cn(-c4ccccc4F)cn3)cc2C1 | 
0.42 | O=S1(=O)N[C@@]2(CN1CC(F)(F)F)[C@@H]1CC[C@H]2Cc2ccc(-c3ncc(-c4ccc(F)cc4)s3)cc2C1 | 
0.03 | O=S1(=O)N[C@@]2(CN1CC(F)(F)F)[C@@H]1CC[C@H]2Cc2ccc(-c3cn(-c4ccc(F)cc4)cn3)cc2C1 | Activity [2]: 66%
0.41 | Cn1nc(-c2ccc3c(c2)C[C@H]2CC[C@@H](C3)[C@]23CN(CC(F)(F)F)S(=O)(=O)N3)cc1-c1ccc(Cl)c(Cl)c1 | 
0.07 | Cn1nc(-c2ccc3c(c2)C[C@H]2CC[C@@H](C3)[C@]23CN(CC(F)(F)F)S(=O)(=O)N3)cc1-c1ccc(Cl)cc1 | 
0.82 | O=S1(=O)N[C@@]2(CN1CC(F)(F)F)[C@@H]1CC[C@H]2Cc2ccc(-c3cn(-c4cccc(F)c4)cn3)cc2C1 | 
0.42 | O=S1(=O)N[C@@]2(CN1CC(F)(F)F)[C@@H]1CC[C@H]2Cc2ccc(-c3cn(-c4ccc(Cl)c(Cl)c4)cn3)cc2C1 | 
0.24 | O=S1(=O)N[C@@]2(CN1CC(F)(F)F)[C@@H]1CC[C@H]2Cc2ccc(/C=C/CN3CCC(C(F)(F)F)CC3)cc2C1 | ED50 [3]: 17 mg/kg
0.34 | O=S1(=O)N[C@@]2(CN1CC(F)(F)F)[C@@H]1CC[C@H]2Cc2ccc(-c3ncc(N4CCC(C(F)(F)F)CC4)s3)cc2C1 | 
0.06 | Cn1nc(-c2ccc3c(c2)C[C@H]2CC[C@@H](C3)[C@]23CN(CC(F)(F)F)S(=O)(=O)N3)cc1-c1ccc(F)c(F)c1 | 
0.12 | O=S1(=O)N[C@@]2(CN1CC(F)(F)F)[C@@H]1CC[C@H]2Cc2ccc(-c3cn(-c4ccc(F)c(F)c4)cn3)cc2C1 | 
0.15 | O=S1(=O)N[C@@]2(CN1CC(F)(F)F)[C@@H]1CC[C@H]2Cc2ccc(-c3ncn(-c4ccc(F)cc4)n3)cc2C1 | 
0.08 | O=S1(=O)N[C@@]2(CN1CC(F)(F)F)[C@@H]1CC[C@H]2Cc2ccc(-c3cn(-c4ccc(Cl)cc4)cn3)cc2C1 | 
0.06 | Cn1nc(-c2ccc3c(c2)C[C@H]2CC[C@@H](C3)[C@]23CN(CC(F)(F)F)S(=O)(=O)N3)cc1-c1ccc(F)cc1 | half-life [4]: 2 h; bioavailability [5]: 42%; half-life [6]: 16 h; Activity [2]: 84%; half-life [7]: > 10 h; bioavailability [8]: 35%; Activity [9]: Active; bioavailability [10]: 45%; ED50 [3]: 1 mg/kg; Activity [11]: Active
0.21 | Cn1nc(-c2ccc3c(c2)CC2CCC(C3)C23CN(CC(F)(F)F)S(=O)(=O)N3)cc1-c1ccccc1F (racemic) | 
